Active and inactive are the calls of the source. The rule behind the calls is not given here.
What was measured:
[1] = biological target: T1, Tyrosine-protein phosphatase non-receptor type 1 (Homo sapiens) (UniProt P18031); test: Inhibition of PTP1B (unknown origin)
T1 sequence (whole entry): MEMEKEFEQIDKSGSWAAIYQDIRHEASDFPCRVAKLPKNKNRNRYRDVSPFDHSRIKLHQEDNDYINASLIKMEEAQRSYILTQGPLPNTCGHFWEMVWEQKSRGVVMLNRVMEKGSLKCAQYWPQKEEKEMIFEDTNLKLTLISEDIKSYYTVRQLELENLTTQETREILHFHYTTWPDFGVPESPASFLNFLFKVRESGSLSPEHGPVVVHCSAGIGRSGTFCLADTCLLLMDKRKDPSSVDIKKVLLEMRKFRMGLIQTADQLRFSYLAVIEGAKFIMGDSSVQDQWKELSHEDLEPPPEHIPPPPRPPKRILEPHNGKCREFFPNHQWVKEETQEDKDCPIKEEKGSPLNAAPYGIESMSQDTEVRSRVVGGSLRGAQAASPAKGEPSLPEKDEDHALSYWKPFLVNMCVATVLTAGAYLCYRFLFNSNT

[2] = biological target: T2, Tyrosine-protein phosphatase non-receptor type 22 (Homo sapiens, UniProt Q9Y2R2); test: Inhibition of LYP (unknown origin) using DiFMUP substrate incubated for 2 hrs
T2 sequence (Q9Y2R2 whole entry): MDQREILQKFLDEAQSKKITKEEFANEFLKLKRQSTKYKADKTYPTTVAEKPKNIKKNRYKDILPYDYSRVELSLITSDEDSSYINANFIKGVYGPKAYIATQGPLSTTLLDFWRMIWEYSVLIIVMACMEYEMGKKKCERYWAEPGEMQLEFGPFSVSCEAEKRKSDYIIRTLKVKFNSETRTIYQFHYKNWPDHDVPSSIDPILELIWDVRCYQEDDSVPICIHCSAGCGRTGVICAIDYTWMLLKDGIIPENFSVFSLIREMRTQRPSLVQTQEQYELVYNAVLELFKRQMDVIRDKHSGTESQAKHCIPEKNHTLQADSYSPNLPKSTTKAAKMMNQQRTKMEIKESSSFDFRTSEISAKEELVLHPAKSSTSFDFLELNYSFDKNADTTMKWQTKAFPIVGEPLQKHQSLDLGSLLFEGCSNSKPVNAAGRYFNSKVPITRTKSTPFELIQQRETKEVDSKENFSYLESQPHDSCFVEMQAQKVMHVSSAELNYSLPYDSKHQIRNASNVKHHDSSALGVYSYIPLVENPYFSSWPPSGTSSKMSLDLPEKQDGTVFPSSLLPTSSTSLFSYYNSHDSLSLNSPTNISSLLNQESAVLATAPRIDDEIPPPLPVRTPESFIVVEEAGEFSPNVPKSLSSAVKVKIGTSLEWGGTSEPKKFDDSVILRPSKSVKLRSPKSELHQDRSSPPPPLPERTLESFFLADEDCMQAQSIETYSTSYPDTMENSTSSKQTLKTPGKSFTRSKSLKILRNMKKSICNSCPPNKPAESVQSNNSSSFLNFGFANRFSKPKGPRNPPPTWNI
Outline: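 LYP preincubated with inhibitor for 0, 30, 60 and 120 min before activity was read, without added zinc. IC50 came from the dose-response after the 2 h incubation.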

[3] = biological target: T3, Receptor-type tyrosine-protein phosphatase C (Homo sapiens) (UniProt P08575); test: Inhibition of CD45 (unknown origin)
T3 sequence (whole entry): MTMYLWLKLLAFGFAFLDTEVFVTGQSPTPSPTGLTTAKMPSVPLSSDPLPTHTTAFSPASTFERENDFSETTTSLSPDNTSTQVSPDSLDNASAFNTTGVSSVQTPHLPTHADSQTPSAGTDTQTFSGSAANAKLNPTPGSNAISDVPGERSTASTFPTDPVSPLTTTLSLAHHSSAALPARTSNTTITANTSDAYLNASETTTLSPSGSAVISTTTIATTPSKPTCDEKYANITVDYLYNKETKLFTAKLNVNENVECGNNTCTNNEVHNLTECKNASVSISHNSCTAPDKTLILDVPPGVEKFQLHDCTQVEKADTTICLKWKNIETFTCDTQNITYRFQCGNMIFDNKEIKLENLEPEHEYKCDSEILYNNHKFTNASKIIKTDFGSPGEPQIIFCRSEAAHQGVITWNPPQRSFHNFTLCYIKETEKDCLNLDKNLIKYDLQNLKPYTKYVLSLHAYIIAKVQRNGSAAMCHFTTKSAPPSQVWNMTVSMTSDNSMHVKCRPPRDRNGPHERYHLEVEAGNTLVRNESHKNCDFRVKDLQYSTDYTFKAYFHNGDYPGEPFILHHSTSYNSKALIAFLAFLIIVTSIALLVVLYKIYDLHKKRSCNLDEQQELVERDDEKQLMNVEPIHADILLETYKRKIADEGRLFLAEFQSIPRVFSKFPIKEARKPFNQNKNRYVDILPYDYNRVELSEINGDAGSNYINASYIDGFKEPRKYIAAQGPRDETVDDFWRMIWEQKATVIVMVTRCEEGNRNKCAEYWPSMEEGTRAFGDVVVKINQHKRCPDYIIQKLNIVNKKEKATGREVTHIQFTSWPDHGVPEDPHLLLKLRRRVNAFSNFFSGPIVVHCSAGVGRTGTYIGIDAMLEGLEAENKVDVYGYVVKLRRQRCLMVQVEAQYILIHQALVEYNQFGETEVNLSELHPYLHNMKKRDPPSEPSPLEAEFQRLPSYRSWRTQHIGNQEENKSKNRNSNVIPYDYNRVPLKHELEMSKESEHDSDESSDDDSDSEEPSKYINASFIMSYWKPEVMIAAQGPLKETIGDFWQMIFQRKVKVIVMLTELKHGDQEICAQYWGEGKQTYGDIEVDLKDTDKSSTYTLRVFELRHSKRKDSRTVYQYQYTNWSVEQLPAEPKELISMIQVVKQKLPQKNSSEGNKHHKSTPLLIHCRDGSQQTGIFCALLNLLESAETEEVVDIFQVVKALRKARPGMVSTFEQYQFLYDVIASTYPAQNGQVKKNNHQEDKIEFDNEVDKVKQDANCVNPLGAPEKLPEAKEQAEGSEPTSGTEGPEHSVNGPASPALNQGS

[4] = biological target: T4, Tyrosine-protein phosphatase non-receptor type 22 (Homo sapiens) (UniProt Q9Y2R2); test: Inhibition of LYP (unknown origin) incubated for 30 mins at 25 degC before addition of DiFMUP substrate in presence of 5 uM zinc acetate; conditions: TDE = time-dependent effect
T4 sequence (whole entry): T2 sequence (Q9Y2R2 whole entry)
Outline: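 Fragment screen and follow-up dose-response run with 5 μM zinc acetate added to the LYP assay, alongside a parallel series without zinc.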

[5] = Inhibition of YopH (unknown origin)
[6] = biological target: T4, Tyrosine-protein phosphatase non-receptor type 22 (Homo sapiens); test: Inhibition of LYP (unknown origin) at 20 to 100 uM incubated for 30 mins at 25 degC before addition of DiFMUP substrate
[7] = biological target: T4, Tyrosine-protein phosphatase non-receptor type 22 (Homo sapiens); test: Protection against 40 uM zinc-acetate-induced inhibition of LYP (unknown origin) at 80 uM incubated for 30 mins at 25 degC before addition of DiFMUP substrate

SMILES	IC50 [2]	inhibition [6]	Activity [7]	also measured
Oc1ccc2ccccc2c1O	2520 nM			inhibition [1]: Active; inhibition [3]: Active; inhibition [4]: tde; inhibition [5]: Active
c1ccc(CNCc2ccccn2)nc1		inactive	Active	
O=C(O)c1cccc(C(=O)O)n1		inactive	Active	
Oc1ccc(Cl)c2cccnc12		inactive	Active	
O=C1C=C(O)C(=O)c2ccccc21 [LAWSONE]	5600 nM			
O=C1C=Cc2ccccc2C1=O [1,2-NAPHTHOQUINONE]	1100 nM			

From ChEMBL document CHEMBL3351733, “Inhibition of the lymphoid tyrosine phosphatase: the effect of zinc(II) ions and chelating ligand fragments on enzymatic activity” (Bioorg Med Chem Lett, 2014)
